Assay results: ChEMBL document CHEMBL4390691, “Discovery of 1,3-dihydro-2H-imidazo[4,5-c]quinolin-2-ones based novel, potent and PI3Kδ selective inhibitors” (Bioorg Med Chem Lett, 2019)
Active and inactive are the calls of the source. The calls are words filed in the database; no cut-off is given here.

How the values were obtained:
TMD8 [1] = test: Antiproliferative activity against human TMD8 cells; format: functional, cell-based
[2] = molecular target: T1, Phosphatidylinositol 4,5-bisphosphate 3-kinase catalytic subunit delta isoform (Homo sapiens, UniProt O00329); test: Inhibition of human PI3Kdelta using PIP2 as substrate after 1 hr
T1 sequence (O00329 whole entry): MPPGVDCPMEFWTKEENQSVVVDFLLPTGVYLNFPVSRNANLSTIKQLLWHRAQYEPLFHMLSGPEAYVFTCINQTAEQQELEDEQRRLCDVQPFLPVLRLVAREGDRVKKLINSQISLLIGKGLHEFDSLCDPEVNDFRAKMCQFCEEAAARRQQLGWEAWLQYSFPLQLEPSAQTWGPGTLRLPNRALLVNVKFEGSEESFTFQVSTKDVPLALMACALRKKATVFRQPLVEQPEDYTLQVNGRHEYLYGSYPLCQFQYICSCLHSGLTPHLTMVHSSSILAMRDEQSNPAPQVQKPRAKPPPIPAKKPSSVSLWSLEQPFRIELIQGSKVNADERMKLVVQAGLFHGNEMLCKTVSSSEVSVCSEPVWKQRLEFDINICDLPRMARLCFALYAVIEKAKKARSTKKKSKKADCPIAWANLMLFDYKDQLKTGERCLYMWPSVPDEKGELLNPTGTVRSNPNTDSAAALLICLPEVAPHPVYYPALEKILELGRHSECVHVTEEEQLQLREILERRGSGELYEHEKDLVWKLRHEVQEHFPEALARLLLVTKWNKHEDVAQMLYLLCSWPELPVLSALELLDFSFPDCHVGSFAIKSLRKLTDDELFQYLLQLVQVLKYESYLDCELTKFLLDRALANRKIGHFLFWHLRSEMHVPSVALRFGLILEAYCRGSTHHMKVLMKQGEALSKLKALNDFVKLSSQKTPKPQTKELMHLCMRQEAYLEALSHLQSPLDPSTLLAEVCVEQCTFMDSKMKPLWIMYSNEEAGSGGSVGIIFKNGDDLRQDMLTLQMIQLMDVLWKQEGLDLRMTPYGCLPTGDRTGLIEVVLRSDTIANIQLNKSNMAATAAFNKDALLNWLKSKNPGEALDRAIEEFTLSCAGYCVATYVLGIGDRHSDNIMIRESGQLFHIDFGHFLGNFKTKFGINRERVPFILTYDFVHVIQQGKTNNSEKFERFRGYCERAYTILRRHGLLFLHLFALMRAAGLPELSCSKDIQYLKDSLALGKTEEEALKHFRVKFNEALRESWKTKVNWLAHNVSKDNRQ

[3] = molecular target: Phosphatidylinositol 4,5-bisphosphate 3-kinase catalytic subunit alpha isoform (Homo sapiens, UniProt P42336); test: Inhibition of human PI3Kalpha using PIP2 as substrate after 1 hr
Chain of Phosphatidylinositol 4,5-bisphosphate 3-kinase catalytic subunit alpha isoform (P42336 whole entry, looked up, canonical isoform): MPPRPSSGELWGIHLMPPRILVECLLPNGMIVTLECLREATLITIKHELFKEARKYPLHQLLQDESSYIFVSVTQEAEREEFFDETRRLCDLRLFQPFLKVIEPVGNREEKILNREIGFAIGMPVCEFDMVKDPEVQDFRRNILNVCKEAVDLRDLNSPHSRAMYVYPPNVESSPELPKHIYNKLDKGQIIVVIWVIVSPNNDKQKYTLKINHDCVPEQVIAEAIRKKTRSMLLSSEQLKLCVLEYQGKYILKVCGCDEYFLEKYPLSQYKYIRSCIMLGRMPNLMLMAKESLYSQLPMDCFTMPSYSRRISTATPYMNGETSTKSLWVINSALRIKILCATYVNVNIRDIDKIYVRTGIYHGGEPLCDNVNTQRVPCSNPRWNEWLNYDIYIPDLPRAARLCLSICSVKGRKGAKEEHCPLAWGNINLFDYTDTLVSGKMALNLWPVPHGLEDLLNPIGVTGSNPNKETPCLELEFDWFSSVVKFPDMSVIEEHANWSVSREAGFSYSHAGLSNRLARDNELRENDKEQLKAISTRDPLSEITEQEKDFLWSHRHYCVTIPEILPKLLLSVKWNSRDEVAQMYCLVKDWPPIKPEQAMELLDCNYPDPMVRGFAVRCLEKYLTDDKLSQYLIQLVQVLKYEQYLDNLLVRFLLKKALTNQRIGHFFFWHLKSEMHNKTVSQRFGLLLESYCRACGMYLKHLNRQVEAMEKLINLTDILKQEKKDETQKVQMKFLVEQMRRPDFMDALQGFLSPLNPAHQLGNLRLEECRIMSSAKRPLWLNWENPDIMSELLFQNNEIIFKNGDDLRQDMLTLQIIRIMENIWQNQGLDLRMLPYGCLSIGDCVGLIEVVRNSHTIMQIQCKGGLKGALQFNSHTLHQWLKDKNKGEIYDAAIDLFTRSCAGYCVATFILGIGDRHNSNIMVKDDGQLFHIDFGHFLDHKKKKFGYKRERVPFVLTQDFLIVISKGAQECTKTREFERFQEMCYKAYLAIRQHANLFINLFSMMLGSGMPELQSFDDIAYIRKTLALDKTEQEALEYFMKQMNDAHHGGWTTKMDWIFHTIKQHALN

[4] = molecular target: Phosphatidylinositol 4,5-bisphosphate 3-kinase catalytic subunit beta isoform (Homo sapiens, UniProt P42338); test: Inhibition of human PI3Kbeta using PIP2 as substrate after 1 hr
Chain of Phosphatidylinositol 4,5-bisphosphate 3-kinase catalytic subunit beta isoform (P42338 whole entry, canonical isoform): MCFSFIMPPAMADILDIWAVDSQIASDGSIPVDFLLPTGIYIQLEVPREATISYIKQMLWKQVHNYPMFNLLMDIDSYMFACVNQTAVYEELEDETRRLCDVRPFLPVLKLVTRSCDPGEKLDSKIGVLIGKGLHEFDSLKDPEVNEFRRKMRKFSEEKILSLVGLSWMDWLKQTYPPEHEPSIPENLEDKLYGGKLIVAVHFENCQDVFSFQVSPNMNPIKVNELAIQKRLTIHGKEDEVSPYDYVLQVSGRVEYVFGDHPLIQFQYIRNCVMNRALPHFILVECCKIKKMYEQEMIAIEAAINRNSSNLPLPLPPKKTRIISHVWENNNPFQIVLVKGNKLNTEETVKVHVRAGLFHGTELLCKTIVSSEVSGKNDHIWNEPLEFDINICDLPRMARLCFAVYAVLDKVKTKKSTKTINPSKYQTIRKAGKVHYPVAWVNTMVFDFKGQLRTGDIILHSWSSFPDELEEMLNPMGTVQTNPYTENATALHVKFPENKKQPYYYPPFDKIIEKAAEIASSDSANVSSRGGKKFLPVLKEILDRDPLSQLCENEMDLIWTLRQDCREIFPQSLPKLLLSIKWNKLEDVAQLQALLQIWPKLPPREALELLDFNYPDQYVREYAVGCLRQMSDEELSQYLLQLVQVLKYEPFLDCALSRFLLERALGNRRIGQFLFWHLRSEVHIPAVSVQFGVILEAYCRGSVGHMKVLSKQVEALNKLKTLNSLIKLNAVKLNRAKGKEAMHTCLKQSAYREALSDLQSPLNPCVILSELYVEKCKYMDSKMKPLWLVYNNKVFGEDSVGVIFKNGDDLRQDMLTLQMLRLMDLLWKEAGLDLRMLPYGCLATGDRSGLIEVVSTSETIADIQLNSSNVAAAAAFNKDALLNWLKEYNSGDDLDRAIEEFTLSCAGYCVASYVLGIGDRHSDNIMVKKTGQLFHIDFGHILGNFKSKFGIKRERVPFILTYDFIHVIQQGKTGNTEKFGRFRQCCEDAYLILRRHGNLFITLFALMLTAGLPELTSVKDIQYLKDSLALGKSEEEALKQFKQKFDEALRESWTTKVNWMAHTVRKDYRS

[5] = molecular target: Phosphatidylinositol 4,5-bisphosphate 3-kinase catalytic subunit gamma isoform (Homo sapiens, UniProt P48736); test: Inhibition of human PI3Kgamma using PIP2 as substrate after 1 hr
Chain of Phosphatidylinositol 4,5-bisphosphate 3-kinase catalytic subunit gamma isoform (P48736 whole entry, canonical isoform): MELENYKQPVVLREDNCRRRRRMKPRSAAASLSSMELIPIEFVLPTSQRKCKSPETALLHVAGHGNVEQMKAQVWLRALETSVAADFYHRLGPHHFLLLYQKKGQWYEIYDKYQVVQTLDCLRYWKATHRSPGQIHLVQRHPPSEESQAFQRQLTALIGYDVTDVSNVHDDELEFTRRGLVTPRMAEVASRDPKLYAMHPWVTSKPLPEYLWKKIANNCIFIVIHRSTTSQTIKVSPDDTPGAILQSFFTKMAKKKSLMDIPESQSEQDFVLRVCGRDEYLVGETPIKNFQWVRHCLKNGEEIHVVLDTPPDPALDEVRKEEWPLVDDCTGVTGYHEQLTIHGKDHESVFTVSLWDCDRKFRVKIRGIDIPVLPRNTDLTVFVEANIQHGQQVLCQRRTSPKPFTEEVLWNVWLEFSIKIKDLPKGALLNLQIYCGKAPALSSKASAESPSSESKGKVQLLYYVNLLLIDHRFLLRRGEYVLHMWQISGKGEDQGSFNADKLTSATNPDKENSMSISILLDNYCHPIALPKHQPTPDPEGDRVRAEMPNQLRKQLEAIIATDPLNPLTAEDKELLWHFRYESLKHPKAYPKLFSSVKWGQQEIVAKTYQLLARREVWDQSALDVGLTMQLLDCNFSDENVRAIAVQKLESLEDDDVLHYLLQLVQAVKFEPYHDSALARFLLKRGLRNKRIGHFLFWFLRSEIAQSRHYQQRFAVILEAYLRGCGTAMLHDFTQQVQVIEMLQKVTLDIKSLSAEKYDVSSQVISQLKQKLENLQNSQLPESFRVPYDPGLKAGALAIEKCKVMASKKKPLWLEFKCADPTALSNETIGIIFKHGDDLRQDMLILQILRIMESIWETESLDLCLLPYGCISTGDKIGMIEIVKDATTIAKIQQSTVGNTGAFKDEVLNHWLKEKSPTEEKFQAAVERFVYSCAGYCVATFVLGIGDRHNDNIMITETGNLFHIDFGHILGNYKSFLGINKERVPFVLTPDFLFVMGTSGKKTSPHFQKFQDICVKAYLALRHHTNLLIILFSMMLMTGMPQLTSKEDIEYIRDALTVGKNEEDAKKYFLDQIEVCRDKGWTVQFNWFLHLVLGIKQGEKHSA

[6] = molecular target: Serine/threonine-protein kinase mTOR (Homo sapiens, UniProt P42345); test: Inhibition of mTOR (unknown origin) assessed as reduction in p70S6K phosphorylation
Homo sapiens [7] = species on record: Homo sapiens; test: Selectivity ratio of IC50 for human PI3Kalpha to IC50 for human PI3Kdelta
Procedure, shortened: (§1)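 IC50s for the PI3K α, β, γ and δ isoforms came from a commercial PI3K inhibitory activity assay kit. Each IC50 is the mean of at least two experiments. The ratio is the α, β or γ IC50 divided by the δ IC50.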

Homo sapiens [8] = species on record: Homo sapiens; test: Selectivity ratio of IC50 for human PI3Kbeta to IC50 for human PI3Kdelta; procedure, shortened: as §1
Homo sapiens [9] = species on record: Homo sapiens; test: Selectivity ratio of IC50 for human PI3Kgamma to IC50 for human PI3Kdelta; procedure, shortened: as §1
CYP1A2 = molecular target: T2, CYP1A2 (Homo sapiens, UniProt P05177); test: Inhibition of CYP1A2 in human liver microsomes at 10 uM using testosterone/dextromethorphan as probe substrate measured after 10 mins relative to control; format: ADME
T2 sequence (P05177 whole entry): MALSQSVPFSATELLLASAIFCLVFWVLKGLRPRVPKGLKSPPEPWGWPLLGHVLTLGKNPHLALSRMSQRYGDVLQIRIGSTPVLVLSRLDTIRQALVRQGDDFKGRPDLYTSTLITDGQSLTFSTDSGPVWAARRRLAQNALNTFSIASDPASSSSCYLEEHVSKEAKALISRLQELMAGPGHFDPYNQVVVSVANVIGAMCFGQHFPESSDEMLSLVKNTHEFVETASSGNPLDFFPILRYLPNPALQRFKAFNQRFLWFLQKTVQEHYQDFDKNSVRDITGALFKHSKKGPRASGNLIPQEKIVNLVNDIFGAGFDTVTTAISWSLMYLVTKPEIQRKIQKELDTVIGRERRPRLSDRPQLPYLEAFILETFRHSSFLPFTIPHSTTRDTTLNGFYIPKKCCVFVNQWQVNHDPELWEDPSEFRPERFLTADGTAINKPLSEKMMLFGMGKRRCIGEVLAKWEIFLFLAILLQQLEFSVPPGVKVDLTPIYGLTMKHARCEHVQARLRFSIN

CYP2C8 = molecular target: T3, CYP2C8 (Homo sapiens, UniProt P10632); test: Inhibition of CYP2C8 in human liver microsomes at 10 uM using testosterone/dextromethorphan as probe substrate measured after 10 mins relative to control; format: ADME
T3 sequence (P10632 whole entry): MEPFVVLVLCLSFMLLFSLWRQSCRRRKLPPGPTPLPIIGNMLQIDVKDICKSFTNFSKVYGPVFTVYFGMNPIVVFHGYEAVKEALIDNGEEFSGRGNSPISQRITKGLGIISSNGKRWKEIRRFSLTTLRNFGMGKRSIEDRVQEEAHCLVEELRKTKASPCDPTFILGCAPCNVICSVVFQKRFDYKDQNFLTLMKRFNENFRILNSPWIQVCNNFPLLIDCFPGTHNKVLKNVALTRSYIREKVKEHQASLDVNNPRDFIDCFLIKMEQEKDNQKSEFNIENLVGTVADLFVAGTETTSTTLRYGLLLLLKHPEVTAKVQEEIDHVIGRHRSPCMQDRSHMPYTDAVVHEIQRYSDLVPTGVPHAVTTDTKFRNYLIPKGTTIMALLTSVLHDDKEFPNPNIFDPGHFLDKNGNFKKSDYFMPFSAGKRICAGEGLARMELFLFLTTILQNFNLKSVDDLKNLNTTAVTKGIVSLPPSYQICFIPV

CYP2C9 = CYP2C9 (Homo sapiens, UniProt P11712); test: Inhibition of CYP2C9 in human liver microsomes at 10 uM using testosterone/dextromethorphan as probe substrate measured after 10 mins relative to control; format: ADME
Chain of CYP2C9 (P11712 whole entry): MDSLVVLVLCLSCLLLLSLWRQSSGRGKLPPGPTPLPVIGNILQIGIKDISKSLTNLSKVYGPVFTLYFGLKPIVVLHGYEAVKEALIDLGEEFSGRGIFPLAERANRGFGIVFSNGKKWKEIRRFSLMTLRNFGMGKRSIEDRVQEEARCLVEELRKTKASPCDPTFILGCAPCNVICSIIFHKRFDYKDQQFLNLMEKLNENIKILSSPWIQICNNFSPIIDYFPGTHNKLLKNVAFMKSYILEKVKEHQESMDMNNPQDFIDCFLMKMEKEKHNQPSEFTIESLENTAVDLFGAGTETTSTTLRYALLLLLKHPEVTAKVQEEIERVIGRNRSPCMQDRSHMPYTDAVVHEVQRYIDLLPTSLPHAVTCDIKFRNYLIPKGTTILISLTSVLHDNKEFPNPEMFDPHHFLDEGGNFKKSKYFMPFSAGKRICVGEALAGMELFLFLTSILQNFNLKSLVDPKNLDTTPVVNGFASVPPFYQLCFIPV

CYP2D6 = CYP2D6 (Homo sapiens, UniProt P10635); test: Inhibition of CYP2D6 in human liver microsomes at 10 uM using testosterone/dextromethorphan as probe substrate measured after 10 mins relative to control; format: ADME
Chain of CYP2D6 (P10635 whole entry): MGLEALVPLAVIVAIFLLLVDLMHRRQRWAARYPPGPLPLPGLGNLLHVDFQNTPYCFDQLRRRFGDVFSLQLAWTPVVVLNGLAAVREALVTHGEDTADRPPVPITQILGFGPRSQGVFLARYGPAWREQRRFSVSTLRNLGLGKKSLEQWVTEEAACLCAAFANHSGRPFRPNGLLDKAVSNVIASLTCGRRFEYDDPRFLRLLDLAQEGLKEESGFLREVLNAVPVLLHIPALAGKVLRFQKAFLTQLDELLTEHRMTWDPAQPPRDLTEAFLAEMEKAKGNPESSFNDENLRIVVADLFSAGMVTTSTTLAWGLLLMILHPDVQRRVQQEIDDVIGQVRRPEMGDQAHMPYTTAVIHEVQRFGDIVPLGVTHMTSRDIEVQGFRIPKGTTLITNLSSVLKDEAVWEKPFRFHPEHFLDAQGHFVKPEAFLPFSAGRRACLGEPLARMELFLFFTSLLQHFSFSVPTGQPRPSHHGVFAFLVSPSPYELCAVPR

CYP2C19 = CYP2C19 (Homo sapiens, UniProt P33261); test: Inhibition of CYP2C19 in human liver microsomes at 10 uM using testosterone/dextromethorphan as probe substrate measured after 10 mins relative to control; format: ADME
Chain of CYP2C19 (P33261 whole entry): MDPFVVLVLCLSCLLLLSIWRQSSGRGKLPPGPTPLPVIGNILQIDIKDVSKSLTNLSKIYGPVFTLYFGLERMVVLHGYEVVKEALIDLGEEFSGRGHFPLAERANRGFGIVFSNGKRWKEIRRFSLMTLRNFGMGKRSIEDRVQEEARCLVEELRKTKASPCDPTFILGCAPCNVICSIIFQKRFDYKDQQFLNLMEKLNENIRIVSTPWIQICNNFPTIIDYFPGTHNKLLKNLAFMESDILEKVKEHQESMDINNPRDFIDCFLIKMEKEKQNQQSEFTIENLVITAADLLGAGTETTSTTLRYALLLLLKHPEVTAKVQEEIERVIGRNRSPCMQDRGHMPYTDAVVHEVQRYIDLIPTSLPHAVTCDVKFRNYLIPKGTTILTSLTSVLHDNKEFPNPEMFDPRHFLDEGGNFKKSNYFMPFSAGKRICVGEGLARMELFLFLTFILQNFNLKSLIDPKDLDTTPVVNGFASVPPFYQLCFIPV

CYP3A4 = CYP3A4 (Homo sapiens, UniProt P08684); test: Inhibition of CYP3A4 in human liver microsomes at 10 uM using testosterone/dextromethorphan as probe substrate measured after 10 mins relative to control; format: ADME
[10] = molecular target: Voltage-gated inwardly rectifying potassium channel KCNH2 (Homo sapiens, UniProt Q12809); test: Inhibition of human ERG
[11] = Tmax in C57BL/6J mouse at 3 mg/kg, po measured up to 30 hrs by LC-MS/MS analysis; format: ADME, organism-based; settings: in vivo
Procedure, shortened: (§2)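 Male C57BL/6J mice (n = 6) received single doses of 3 mg/kg po or 1 mg/kg iv. Plasma concentrations were measured by LC-MS. Values are mean ± SD. Oral bioavailability (%F) was calculated from the ratio to iv AUC.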

[12] = Cmax in C57BL/6J mouse at 3 mg/kg, po measured up to 30 hrs by LC-MS/MS analysis; format: ADME, organism-based; parameters: dose 3 mg/kg, route oral; settings: in vivo; procedure, shortened: as §2
[13] = Half life in C57BL/6J mouse at 3 mg/kg, po measured up to 30 hrs by LC-MS/MS analysis; format: ADME, organism-based; settings: in vivo; procedure, shortened: as §2
[14] = Clearance in C57BL/6J mouse at 1 mg/kg, iv measured up to 30 hrs by LC-MS/MS analysis; format: ADME, organism-based; settings: in vivo; procedure, shortened: as §2
[15] = AUC (0 to infinity) in C57BL/6J mouse 3 mg/kg, po measured up to 30 hrs by LC-MS/MS analysis; format: ADME, organism-based; parameters: dose 3 mg/kg, route oral, time infinity; settings: in vivo
Procedure, shortened: (§3)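 Single-dose PK in male C57BL/6J mice (n = 6), dosed 1 mg/kg iv or 3 mg/kg orally. Plasma drug levels were measured by LC-MS, and PK parameters (Tmax, Cmax, t1/2, Cl, AUC, %F) were derived. Values are given as mean ± SD. Oral bioavailability was calculated against the iv AUC.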

[16] = AUC (0 to infinity) in C57BL/6J mouse 1 mg/kg, iv measured up to 30 hrs by LC-MS/MS analysis; format: ADME, organism-based; parameters: dose 1 mg/kg, time infinity, route intravenous; settings: in vivo; procedure, shortened: as §3
[17] = Oral bioavailability in C57BL/6J mouse at 3 mg/kg measured up to 30 hrs by LC-MS/MS analysis; format: ADME, organism-based; settings: in vivo; procedure, shortened: as §2
[18] = Protein binding in DBA1/J mouse plasma; format: ADME, cell-free; settings: read-out: PPB (converted)
Mus musculus [19] = test: Antiarthritic activity in complete Freund's adjuvant-induced DBA1/J mouse arthritis model assessed as inhibition in clinical arthritis score at 30 mg/kg, po […] relative to control; format: functional, organism-based
Procedure, shortened: (§4)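 Male DBA1j mice had arthritis induced with a collagen mixture and were enrolled once clinical signs appeared. Animals were split into four groups of eight: vehicle, a positive control and two doses of test compound. Treatment ran four weeks. The read-out was percentage inhibition of clinical arthritis score versus the vehicle group.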

[20] = Toxicity in DBA1/J mouse assessed as reduction in body weight at 30 mg/kg, po administered for […] measured thrice per week; format: organism-based; settings: in vivo
Procedure, shortened: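 The model was collagen-induced arthritis in male DBA1j mice, with eight per group and four weeks of treatment. Body weight was recorded three times weekly as a marker of treatment-related side effects.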

TMD8 [21] = test: Antitumor activity against human TMD8 cells xenografted in SCID mouse assessed as decrease in tumor volume at 3 to 30 mg/kg/day, po QD for 16 days and measured every alternate day; format: functional, organism-based
Procedure, shortened: (§5)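 Male SCID mice were inoculated with TMD-8 cells. Oral doses of 3, 10 and 30 mg/kg/day were given. The efficacy endpoint was inhibition of tumor volume relative to the vehicle (untreated) group.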

TMD8 [22] = test: Antitumor activity against human TMD8 cells xenografted in SCID mouse assessed as decrease in tumor volume at 30 mg/kg/day, po QD for 16 days and measured every alternate day; format: functional; settings: 384 h; procedure, shortened: as §5
Mus musculus [23] = test: Antiarthritic activity in complete Freund's adjuvant-induced DBA1/J mouse arthritis model assessed as inhibition in clinical arthritis score at 10 mg/kg, po administered […] relative to control; format: functional, organism-based; procedure, shortened: as §4
[24] = Toxicity in human TMD8 cells xenografted SCID mouse assessed as decrease in body weight at 30 mg/kg/day, po QD for 16 days; format: organism-based; settings: in vivo, 384 h
Procedure, shortened: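 Male SCID mice bearing TMD-8 xenografts received oral doses of 3, 10 or 30 mg/kg/day. Body weight was recorded during treatment.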

Row | IC50 [2] | IC50 [3] | IC50 [4] | IC50 [5] | IC50 [6] | Tmax [11] | Cmax [12] | half-life [13] | clearance [14] | AUC [15] | AUC [16] | bioavailability [17] | Compound | also measured
1 | 0.0019 µM | 0.891 µM | 0.589 µM | 0.112 µM | > 1 µM | 0.25 h | 1.28 µg/mL | 3.48 h | 0.494 L/h/kg | 3.83 µg·h/mL | 1.85 µg·h/mL | 68.9% | COc1ccc(Cn2c(=O)n(C)c3c4cc(-c5cnc(OC)c(NS(C)(=O)=O)c5)ccc4ncc32)cc1 | IC50 (TMD8 [1]): 0.34 µM; Ratio IC50 (Homo sapiens [7]): 469; Ratio IC50 (Homo sapiens [8]): 310; Ratio IC50 (Homo sapiens [9]): 59; inhibition at 10 min, 10 µM (CYP1A2): < 10%; inhibition at 10 min, 10 µM (CYP2C8): < 10%; inhibition at 10 min, 10 µM (CYP2C9): < 10%; inhibition at 10 min, 10 µM (CYP2D6): < 10%; inhibition at 10 min, 10 µM (CYP2C19): < 10%; inhibition at 10 min, 10 µM (CYP3A4): < 10%; IC50 [10]: > 30 µM; fraction unbound [18]: 0.11; inhibition (Mus musculus [19]): Active; Activity [20]: Non-Toxic; Activity (TMD8 [21]): Dose-dependent effect; inhibition in vivo at 30 mg/kg/day (TMD8 [22]): 100%; inhibition (Mus musculus [23]): Active; Activity [24]: Non-Toxic
2 | 0.0095 µM | 0.421 µM | 0.342 µM | 0.038 µM | 0.676 µM | 0.38 h | 0.128 µg/mL | 2.31 h | 1.37 L/h/kg | 0.329 µg·h/mL | 0.743 µg·h/mL | 14.8% | COc1ccc(Cn2c(=O)n(C)c3c4cc(-c5cnc6ccccc6c5)ccc4ncc32)cc1 | –
